# pIC50: −log10 of the molar value.
# Columns and labels:
# [1] = test system: Artemia salina (organism); assay: Toxicity in Artemia salina after 24 hrs; type: organism-based; conditions: in vivo
# Procedure, shortened: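 Brine shrimp nauplii hatched in filtered sea water over 48 h (lamp drawing hatched shrimps through a partitioned tank), exposed to compound in DMSO/sea water in tubes for 24 h under light. Dead and surviving shrimps counted; LC50 from concentration versus lethality percentage on a probit scale. Sea water plus DMSO served as control.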
# Leishmania chagasi = assay: Antileishmanial activity against promastigote form of Leishmania chagasi MCAN/BR/99/JP15 after 72 hrs; type: functional, organism-based, MCAN/BR/99/JP; conditions: for pIC50: Leishmania chagasi, MCAN/BR/99/JP, 72 h, read-out: IC50
# Procedure, shortened: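 Log-phase promastigotes at 1 × 10^6 parasites/mL were grown at 26 °C in Schneider's Drosophila medium with 20% FBS, with or without a range of adduct concentrations, for 72 h. Glucantime served as the reference drug. Parasites were fixed in isotonic citric acid/NaCl/formalin solution, and growth was counted by light microscopy in a Neubauer chamber. Three independent experiments were run in triplicate.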
# Leishmania amazonensis = assay: Antileishmanial activity against Leishmania amazonensis; type: functional, organism-based
Molecule,LC50 at 24 h [1],pIC50 (Leishmania chagasi),IC50 (Leishmania chagasi),pIC50 (Leishmania amazonensis)
C=C(C#N)C(O)c1ccccc1[N+](=O)[O-] (stereo unspecified),430 µM,4.41,–,–
C=C(C#N)C(O)c1ccc(Br)cc1 (stereo unspecified),130 µM,4.60,–,–
C=C(C#N)C(O)c1cccc([N+](=O)[O-])c1 (stereo unspecified),471 µM,4.46,–,–
C=C(C#N)C(O)c1ccncc1 (stereo unspecified),443 µM,4.52,–,–
MEGLUMINE ANTIMONATE,–,–,1620.3 µg/mL,–
C=C(C#N)C(O)c1cccnc1 (stereo unspecified),555 µM,4.43,–,–
C=C(C#N)C(O)c1ccccn1 (stereo unspecified),545 µM,4.49,–,–
C=C(C#N)C(O)c1ccc([N+](=O)[O-])cc1 (stereo unspecified),180 µM,4.43,–,5.10

# — ChEMBL document CHEMBL1137673, “Improved synthesis of seven aromatic Baylis-Hillman adducts (BHA): evaluation against Artemia salina Leach. and Leishmania chagasi” (Eur J Med Chem, 2009)
